Assay outcomes from PubChem.
Exocytosis inh: lytic granule exocytosis inhibition. TALL-104 LAMP-1 surface exposure, flow cytometry; cells stimulated with thapsigargin and PMA. inhibition, % at 10 µM. hit rate 0.66% among 360,000;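 active means inhibition above about 55%, limit read from the data; inconclusive means no clear call, values can overlap the other calls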
HGIII-sPLA2 inh: Inhibits HGIII-sPLA2 liposome hydrolysis, primary screen; QFRET BODIPY PC-A2 liposome hydrolysis, fluorescence; inhibition, % at 12.2 µM; hit rate 0.56% among 370,000;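 active means inhibition above mean plus 3 SD of compounds lying within the high and low control bounds, cut at about 19% in these data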
A1 inh: inhibitors of the anti-apoptotic protein A1, read as caspase activation. AID 2462. hit rate 0.066% among 330,000. MEF A1-2A-BIM cells, Caspase-Glo 3/7 luminescence, 3 h; percent of clofoctol response, vehicle zero. caspase activation, % (concentration not given with the values);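 active means over half of replicate activation scores above 10%, or exactly half above 10 with the replicate mean above 10; inconclusive means replicate mean below 10 yet half the replicates above 10; inactive means over half of replicates below 10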
MC4R barr agon: agonists of human melanocortin 4 receptor (MC4R) beta-arrestin. P32245. U2OS MC4R beta-arrestin complementation, luminescence; percent of melanotan II response, DMSO zero. activation, % at 8.9 µM. hit rate 0.98% among 360,000;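 active means activation above a per-plate cutoff, the mean activation of sample wells on that plate plus 3 SD, cut at about 8% in these data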
Target sequence (P32245 whole entry, looked up): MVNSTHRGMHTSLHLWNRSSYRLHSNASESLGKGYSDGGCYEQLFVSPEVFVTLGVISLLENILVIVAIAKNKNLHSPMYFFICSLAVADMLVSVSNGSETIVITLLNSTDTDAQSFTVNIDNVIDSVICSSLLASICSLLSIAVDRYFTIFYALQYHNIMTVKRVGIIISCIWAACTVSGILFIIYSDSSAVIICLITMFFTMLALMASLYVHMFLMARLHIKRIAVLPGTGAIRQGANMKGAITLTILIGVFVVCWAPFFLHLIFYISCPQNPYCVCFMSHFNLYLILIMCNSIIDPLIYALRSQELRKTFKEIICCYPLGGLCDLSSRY
NTR1 agonist: activates human neurotensin receptor 1. P30989. hit rate 0.17% among 330,000. NTR1-U2OS beta-arrestin-GFP spot imaging, agonist mode. activation, % at 20 µM;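 active means activation at or above 40% of the spot to cytoplasm intensity ratio, with at least 20 cells analyzed; inconclusive means wells under 20 cells, flagged as cytotoxic or low count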
Target sequence (P30989 whole entry, looked up): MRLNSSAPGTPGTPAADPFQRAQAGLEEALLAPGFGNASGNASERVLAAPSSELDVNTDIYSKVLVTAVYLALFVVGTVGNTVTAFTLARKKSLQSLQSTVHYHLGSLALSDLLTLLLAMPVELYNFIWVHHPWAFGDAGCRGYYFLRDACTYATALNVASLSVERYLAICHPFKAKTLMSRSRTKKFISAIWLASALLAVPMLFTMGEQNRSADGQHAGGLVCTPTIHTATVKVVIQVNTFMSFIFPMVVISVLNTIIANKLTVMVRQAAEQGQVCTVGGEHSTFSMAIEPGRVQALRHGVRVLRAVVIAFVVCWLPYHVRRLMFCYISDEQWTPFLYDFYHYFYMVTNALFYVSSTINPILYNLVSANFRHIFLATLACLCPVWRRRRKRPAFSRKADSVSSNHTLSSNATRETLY
MC4R antag cAMP: human MC4R antagonism in cAMP assay | P32245 | inhibition, % at 6.5 µM | hit rate 0.48% among 360,000 | MC4R-expressing cells, MTII-stimulated cAMP, LANCE TR-FRET | AID 540295;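 active means inhibition above its plate's cutoff, the mean of tested wells on that plate plus 3 SD, cut at about 29% in these data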
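System: U2OS cells stably expressing human melanocortin 4 receptor (MC4R). Reagent: Melanotan II challenge after compound preincubation. Doses: 6.5 µM. Times: 30-min compound, 1-h challenge, 1-h detection, room temperature. Measured by: TR-FRET with Eu-cAMP and labeled anti-cAMP, 671 nm. Replicates: singlicate.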
Exocytosis CP01: lytic granule exocytosis inhibition | shares compounds with Exocytosis inh | AID 651954 | TALL-104 cells, LAMP-1 externalization, flow cytometry; stimulated with PMA plus thapsigargin | hit rate 11% among 1,500 | inhibition, % at 10 µM; in the data active means inhibition above about 60%
Each line names hits and unclear results; the compound was inactive in the other large screens (follow-up assays come after a bar, where shown). In the library only some 2.5% were active in any assay of this set; here they are far more common.

CCOC(=O)[C@H]1[C@H]2COc3cc(OC)ccc3[C@@H]2N2C(=O)c3ccc(F)cc3NC(=O)[C@@]12C	none
COc1ccccc1/C=C/c1onc(C)c1S(=O)(=O)N1CCC(C(=O)NC2CCCCCC2)CC1	Exocytosis inh 70.2 | Exocytosis CP01 inactive
COC(=O)c1ccc2c(c1O)C(=O)c1ccccc1C2=O	none
COc1cc2nc(N(CCCN(C)C)C(=O)c3ccc(S(=O)(=O)N4CCc5ccccc5C4)cc3)sc2cc1OC	none
COC(=O)CSc1cc(SCC(=O)OC)c(C#N)c(SCC(=O)OC)c1	none
Cc1ccccc1C(=O)N(C)[C@H]1C[C@H]2c3[nH]c4c(-c5ccccc5)cccc4c3CCN2C[C@H]1[C@H](C)O	none (no result: Exocytosis inh, A1 inh, MC4R barr agon, NTR1 agonist, MC4R antag cAMP)
O=C(NCc1cccc(OC(F)(F)F)c1)c1cccc2c1C(=O)c1ccc(-c3ccc(F)cc3OCc3ccccc3)cc1S2(=O)=O	none
CC(=O)N(CCC(Cc1ccccc1)c1ccc2c(c1)OCO2)Cc1ccc(Cl)cc1 (stereo unspecified)	Exocytosis inh 90 | Exocytosis CP01 inactive
C=CCN1C(=O)c2[nH]nc(-c3ccccc3)c2C1c1ccc(C)cc1 (stereo unspecified)	none (no result: Exocytosis inh, A1 inh, MC4R barr agon, NTR1 agonist, MC4R antag cAMP)
Cc1ccccc1N1CCN(C(=O)NCc2cccc(Cl)c2)CC1	Exocytosis inh 86 | Exocytosis CP01 inactive
CN(C)/C=C\C(=C/C(=O)C(F)(F)F)Nc1ccccc1Oc1ccccc1	Exocytosis inh 76.6 | Exocytosis CP01 inactive
CCOC(=O)N1CCN(S(=O)(=O)c2ccc(C(=O)N(CCN(C)C)c3nc4ccc(CC)cc4s3)cc2)CC1	none
COc1ccc(C(=O)NCC2(c3ccccc3)CCCC2)c(OC)c1	Exocytosis inh 88 | Exocytosis CP01 inactive
CC1=C(C(=O)N(C(C)C)C(C)C)CC(CC(=O)NCC2CCCCC2)C(=O)N1Cc1ccc(C(C)(C)C)cc1 (stereo unspecified)	Exocytosis inh 64 (no result: A1 inh, MC4R barr agon, NTR1 agonist, MC4R antag cAMP) | Exocytosis CP01 inactive
COc1ccc(CCNC(=O)c2cc3c(=O)n4cccc(C)c4nc3n(CC3CCCO3)c2=N)cc1 (stereo unspecified)	Exocytosis inh 62.0 | Exocytosis CP01 inactive
CSc1nc(C(C)C)ccc1CNC(=O)CC(C)c1ccccc1 (stereo unspecified)	Exocytosis inh 63.2 | Exocytosis CP01 inactive
CCOc1ncccc1C(=O)OCC(=O)Nc1cc(C(C)(C)C)ccc1OC	none
CCN(CC)S(=O)(=O)c1cc(NC(=O)CNc2cccc(S(=O)(=O)N3CCOCC3)c2)ccc1C	Exocytosis inh 57.0 | Exocytosis CP01 inactive
COC(=O)C1=C(C)N(CCCC(=O)O)C(=O)NC1c1ccc2c(c1)OCO2 (stereo unspecified)	Exocytosis inh 79.0 | Exocytosis CP01 inactive
COc1ccc(C(=O)OC(C)C(=O)NC(C)CCc2ccccc2)c(OC)c1 (stereo unspecified)	Exocytosis inh 58 | Exocytosis CP01 inactive
COc1ccc(-n2sc3ccccc3c2=O)cc1	Exocytosis inh 84.2 (no result: A1 inh, NTR1 agonist) | Exocytosis CP01 99.9
COc1ccc2cc(-c3cccc4[nH]cc(C)c34)ccc2c1	none (no result: Exocytosis inh, A1 inh, MC4R barr agon, NTR1 agonist, MC4R antag cAMP)
Clc1ccc(OCCOc2ccc(Br)nc2Br)c(Cl)c1	none (no result: Exocytosis inh, A1 inh, MC4R barr agon, NTR1 agonist, MC4R antag cAMP)
Cc1ccc(Cl)cc1N1CCN(S(=O)(=O)c2cccc(S(=O)(=O)N3CCCC3)c2)CC1	Exocytosis inh 76.9 | Exocytosis CP01 inactive
COc1ccc(Cl)c(-c2cc(C(=O)NCc3ccc(C(F)(F)F)cc3)[nH]n2)c1	Exocytosis inh 97.0, MC4R barr agon 9.5 (no result: A1 inh, NTR1 agonist) | Exocytosis CP01 64.0
COC(=O)C1CCN(C(=O)C2CC(=O)N(c3ccc(OC)cc3)C2c2ccc(OC)cc2)CC1 (stereo unspecified)	none (no result: Exocytosis inh, A1 inh, MC4R barr agon, NTR1 agonist, MC4R antag cAMP)
CCc1nc2ccc(C(=O)NCC3CCCCC3)cn2c1N(C)C(=O)c1cccc(OC)c1	none (no result: A1 inh, NTR1 agonist)
COC(=O)[C@]12C[C@H](CC(=O)NCCc3ccccc3OC)C(=O)N(CCc3ccc(OC)c(OC)c3)C1=C[C@H](C(C)C)O[C@@H]2C1CC1	none (no result: Exocytosis inh, A1 inh, MC4R barr agon, NTR1 agonist, MC4R antag cAMP)
COc1ccc(N(CC(=O)NCCC2=CCCCC2)S(=O)(=O)c2ccccc2)cc1	Exocytosis inh 62.3 | Exocytosis CP01 inactive
COc1ccc(C(=O)/C=C2\C(=O)Nc3ccc(Br)cc32)cc1	Exocytosis inh 82.4 (no result: A1 inh, NTR1 agonist) | Exocytosis CP01 inactive
CC(C)CCNC(=O)C1CC2Cn3c(nc4cc(Cl)c(Cl)cc43)C2N1C (stereo unspecified)	Exocytosis inh 61.8 | Exocytosis CP01 inactive
CCC1C(=O)C(CC)C(c2ccccc2)NC1c1ccccc1 (stereo unspecified)	Exocytosis inh 60.6 | Exocytosis CP01 inactive
Cc1[nH]c(=S)c(C#N)c2c1CCCC2	none
C=C(C)COc1ccc(-c2[nH]ncc2Oc2ccc(OC)cc2)c(O)c1	none
CCOc1ccc(C2/C(=C(/O)c3ccc4c(c3)CC(C)O4)C(=O)C(=O)N2CC2CCCO2)cc1 (stereo unspecified)	none
CCOc1ccc(C(=O)CCN2CCCCCC2)cc1	Exocytosis inh 100.6 | Exocytosis CP01 64.3
CCO[C@H]1OC(C(=O)NC2CC2)=C[C@@H](c2c[nH]c3ccccc23)[C@@H]1CCCO	Exocytosis inh 56 | Exocytosis CP01 inactive
CC1=C(C(=O)OCc2ccccc2)C(c2ccc(Cl)cc2Cl)NC(=O)N1CCCCCC(=O)O (stereo unspecified)	none (no result: Exocytosis inh, HGIII-sPLA2 inh, MC4R barr agon, MC4R antag cAMP)
N#CCOC(=O)[C@H](Cc1c[nH]c2ccccc12)NS(=O)(=O)c1ccc(Cl)cc1	Exocytosis inh 57.1, MC4R antag cAMP 33.7 | Exocytosis CP01 inactive
CCCCCCNC(=O)c1cccc(-c2ccc(C)c3ccccc23)n1	Exocytosis inh 57.8 | Exocytosis CP01 inactive
C[C@@H]1CN([C@@H](C)CO)C(=O)c2cc(Br)cnc2O[C@@H]1CN(C)Cc1ccccn1	none (no result: Exocytosis inh, A1 inh, MC4R barr agon, NTR1 agonist, MC4R antag cAMP)
CC(=O)Nc1ccc2sn(-c3ccccc3)c(=O)c2c1	Exocytosis inh 59.8 (no result: A1 inh, NTR1 agonist) | Exocytosis CP01 93.9
Nc1c(C(=O)Nc2ccc3c(c2)OCCO3)nnn1Cc1cccc(Br)c1	none
COC(=O)[C@]12C[C@H](CC(=O)N3CCCCC3)C(=O)N(Cc3ccc(Cl)cc3Cl)C1=C[C@H](C(C)(C)C)O[C@@H]2C	none (no result: Exocytosis inh, A1 inh, MC4R barr agon, NTR1 agonist, MC4R antag cAMP)
Cc1c(C(=O)Nc2ccc(N3CCOCC3)cc2)oc2ccccc12	none
CCCCC(=O)Nc1nc(C)c(-c2csc(Nc3ccccc3OC)n2)s1	Exocytosis inh 57.0 | Exocytosis CP01 inactive
COc1ccc(CCN2CCCC(CN(C)Cc3cc(OC)ccc3OC)C2)cc1 (stereo unspecified)	Exocytosis inh 71.8 | Exocytosis CP01 inactive
Cc1ccccc1CN1CCCCC(NC(=O)c2ccccc2)C1=O (stereo unspecified)	none (no result: Exocytosis inh, A1 inh, MC4R barr agon, NTR1 agonist, MC4R antag cAMP)
COC(=O)[C@]12C[C@H](CC(=O)NCc3ccccc3)C(=O)N(CCc3ccc(OC)c(OC)c3)C1=C[C@H](C(C)C)O[C@@H]2C1CC1	none (no result: Exocytosis inh, A1 inh, MC4R barr agon, NTR1 agonist, MC4R antag cAMP)
Cc1cccn2c(=O)c3cc(C(=O)NCCc4ccccc4)c(=N)n(Cc4ccco4)c3nc12	Exocytosis inh 77.6, NTR1 agonist 57.1 | Exocytosis CP01 inactive
CCOC(=O)C1CCN(Cc2cc(Cl)c3ccccc3c2O)CC1	Exocytosis inh 78.5 (no result: HGIII-sPLA2 inh) | Exocytosis CP01 inactive
COc1cccc(CN(C)C(=O)c2ccc(Oc3ccccc3)cc2)c1OC	Exocytosis inh 72.6 | Exocytosis CP01 inactive
